From ChEMBL document CHEMBL4359873, “Benzothienoquinazolinones as new multi-target scaffolds: Dual inhibition of human Topoisomerase I and tubulin polymerization” (Eur J Med Chem, 2019)
Calls of active or inactive are those of the source. The rule behind the calls is not given here.

What was measured:
MDA-MB-231 = assay: Antiproliferative activity against triple negative human MDA-MB-231 cells assessed as reduction in cell viability after 72 hrs by MTT assay; format: functional, cell-based; conditions: MDA-MB-231, 72 h
Outline: (§1)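 Cells seeded, grown 24 h in full medium, then serum-starved 24 h before compound exposure. Six concentrations (0.1, 1, 10, 20, 40, 100 µM) tested in triplicate; MTT absorbance read at 570 nm; results as % of basal, IC50 calculated. Means ± standard deviations. MCF-7 in DMEM-F12 with 5% NCS, MDA-MB-231 with 5% FBS, MCF-10A with 5% horse serum plus hEGF, insulin, hydrocortisone, cholera enterotoxin; 37 °C, 5% CO2.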

MCF-10A = assay: Cytotoxicity against human MCF10A cells assessed as reduction in cell viability after 72 hrs by MTT assay; format: cell-based; outline: as §1
Tubulin (Bos taurus) [1] = molecular target: T1, Tubulin (Bos taurus) (UniProt Q6B856+Q862L2+Q862F3); assay: Inhibition of bovine tubulin at 10 uM assessed as tubulin heterodimers assembly to form microtubule by measuring OD at 350nm in presence of GTP measured every 30 secs for 90 mins by turbidimetric assay; format: protein assay
Outline: (§2)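 Kit-based assay: 60 µM tubulin in 1x PB-GTP with compound at 10 µM final (DMSO vehicle control), 37 °C, 10 s shaking before each reading. Turbidity read at 350 nm every 30 s for 90 min. Paclitaxel and Vinblastine at 10 µM final as stabilizing and destabilizing references.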

MCF7 = assay: Antiproliferative activity against ER-alpha positive human MCF7 cells assessed as reduction in cell viability after 72 hrs by MTT assay; format: functional, cell-based; conditions: MCF7, 72 h; outline: as §1
[2] = molecular target: DNA topoisomerase 2-alpha (Homo sapiens) (UniProt P11388); assay: Inhibition of human topoisomerase 2 mediated decatenation at 50 uM using kinetoplast DNA as susbtrate after 1 hr by ethidium bromide staining based agarose gel electrophoresis
Outline: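 Decatenation in 20 µL with 0.2 µg kinetoplast DNA and 3 units hTopo II; compounds at 50 µM, 1 h at 37 °C.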

[3] = molecular target: DNA topoisomerase 2-alpha (Homo sapiens) (UniProt P11388); assay: Inhibition of human topoisomerase 2 mediated decatenation up to 100 uM using kinetoplast DNA as susbtrate after 1 hr by ethidium bromide staining based agarose gel electrophoresis
Tubulin (Bos taurus) [4] = molecular target: T1, Tubulin (Bos taurus); assay: Inhibition of bovine tubulin assessed as decrease in tubulin polymerization gradually followed by steady state decrease measured after 30 mins by turbidimetric assay; format: protein assay; outline: as §2
[5] = molecular target: T2, DNA topoisomerase 1 (Homo sapiens) (UniProt P11387); assay: Inhibition of recombinant human topoisomerase 1 mediated DNA relaxation assessed as uncleaved plasmid DNA at 50 uM using supercoiled pHOT1 plasmid as substrate after 1 hr by ethidium bromide staining based agarose gel electrophoresis
T2 sequence (whole entry): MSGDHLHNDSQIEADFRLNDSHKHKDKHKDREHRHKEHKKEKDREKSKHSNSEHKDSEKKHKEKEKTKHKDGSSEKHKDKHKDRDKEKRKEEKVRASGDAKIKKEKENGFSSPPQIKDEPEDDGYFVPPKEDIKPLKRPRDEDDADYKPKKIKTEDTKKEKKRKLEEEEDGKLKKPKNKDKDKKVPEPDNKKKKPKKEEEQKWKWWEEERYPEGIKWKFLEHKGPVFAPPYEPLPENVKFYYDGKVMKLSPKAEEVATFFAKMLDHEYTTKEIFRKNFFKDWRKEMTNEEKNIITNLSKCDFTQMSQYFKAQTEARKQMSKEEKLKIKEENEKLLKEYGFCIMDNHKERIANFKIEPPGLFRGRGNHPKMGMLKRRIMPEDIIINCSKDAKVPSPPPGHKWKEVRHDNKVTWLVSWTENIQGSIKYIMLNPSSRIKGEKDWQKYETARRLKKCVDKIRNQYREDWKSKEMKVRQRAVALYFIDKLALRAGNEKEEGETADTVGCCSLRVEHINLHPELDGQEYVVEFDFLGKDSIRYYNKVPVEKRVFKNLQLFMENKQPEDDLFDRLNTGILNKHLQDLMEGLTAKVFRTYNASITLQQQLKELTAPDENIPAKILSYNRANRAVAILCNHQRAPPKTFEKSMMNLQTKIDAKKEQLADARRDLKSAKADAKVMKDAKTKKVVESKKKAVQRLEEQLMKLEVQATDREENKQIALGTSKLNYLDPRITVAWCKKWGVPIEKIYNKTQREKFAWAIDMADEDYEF
Outline: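 Relaxation in 20 µL: 0.25 µg supercoiled pHOT1 in TE buffer, 2 units recombinant hTopo I, compound at 50 µM final, 1 h at 37 °C. Run on 1% agarose in 1x TAE without EB, then stained 30 min with EB (0.5 µg/mL), washed 15 min in water, viewed under UV. Three repeats.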

Tubulin (Bos taurus) [6] = molecular target: T1, Tubulin (Bos taurus); assay: Inhibition of bovine tubulin assessed as decrease in tubulin polymerization gradually followed by steady state decrease measured after 15 mins by turbidimetric assay; format: protein assay; outline: as §2

Chain of DNA topoisomerase 2-alpha (Homo sapiens) (P11388 whole entry): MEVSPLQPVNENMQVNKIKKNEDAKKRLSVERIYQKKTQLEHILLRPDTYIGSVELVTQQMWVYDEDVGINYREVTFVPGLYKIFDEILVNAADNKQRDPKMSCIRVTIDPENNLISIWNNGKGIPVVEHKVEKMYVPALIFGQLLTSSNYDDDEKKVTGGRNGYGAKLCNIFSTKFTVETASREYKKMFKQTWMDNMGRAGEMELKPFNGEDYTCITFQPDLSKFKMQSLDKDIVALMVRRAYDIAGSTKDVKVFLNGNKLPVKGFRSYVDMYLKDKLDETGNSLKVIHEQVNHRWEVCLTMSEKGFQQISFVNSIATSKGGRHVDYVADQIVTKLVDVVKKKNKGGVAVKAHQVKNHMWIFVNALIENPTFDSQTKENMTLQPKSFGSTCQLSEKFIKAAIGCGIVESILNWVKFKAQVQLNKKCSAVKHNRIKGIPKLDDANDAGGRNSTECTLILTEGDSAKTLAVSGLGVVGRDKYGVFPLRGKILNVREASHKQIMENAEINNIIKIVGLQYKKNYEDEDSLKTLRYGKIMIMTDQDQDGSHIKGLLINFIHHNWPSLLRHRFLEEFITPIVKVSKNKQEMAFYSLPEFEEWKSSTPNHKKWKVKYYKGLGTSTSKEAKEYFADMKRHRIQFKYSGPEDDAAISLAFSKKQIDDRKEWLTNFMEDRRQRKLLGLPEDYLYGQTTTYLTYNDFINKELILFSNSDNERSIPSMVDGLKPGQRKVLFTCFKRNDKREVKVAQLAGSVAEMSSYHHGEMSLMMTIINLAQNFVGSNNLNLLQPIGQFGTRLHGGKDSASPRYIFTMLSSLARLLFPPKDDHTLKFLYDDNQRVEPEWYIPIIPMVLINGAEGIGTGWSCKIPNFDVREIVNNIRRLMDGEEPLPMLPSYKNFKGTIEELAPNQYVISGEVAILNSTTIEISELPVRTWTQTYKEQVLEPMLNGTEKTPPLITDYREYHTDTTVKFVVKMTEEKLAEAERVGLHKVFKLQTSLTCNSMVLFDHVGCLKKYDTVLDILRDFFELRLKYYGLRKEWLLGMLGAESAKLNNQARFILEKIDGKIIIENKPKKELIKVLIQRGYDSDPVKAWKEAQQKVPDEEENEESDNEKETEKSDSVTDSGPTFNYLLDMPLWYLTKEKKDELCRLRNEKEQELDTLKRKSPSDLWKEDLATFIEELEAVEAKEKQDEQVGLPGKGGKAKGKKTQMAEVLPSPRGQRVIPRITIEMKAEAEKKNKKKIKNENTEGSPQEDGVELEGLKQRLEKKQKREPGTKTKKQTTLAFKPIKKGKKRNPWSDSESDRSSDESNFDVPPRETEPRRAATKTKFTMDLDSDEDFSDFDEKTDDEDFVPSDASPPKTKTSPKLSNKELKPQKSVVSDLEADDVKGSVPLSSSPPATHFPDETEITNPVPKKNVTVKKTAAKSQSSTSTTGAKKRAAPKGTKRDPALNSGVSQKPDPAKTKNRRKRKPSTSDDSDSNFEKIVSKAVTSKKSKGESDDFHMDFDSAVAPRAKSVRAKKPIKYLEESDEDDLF

SMILES: CCCN(CCC)c1nc2ccc3c4ccccc4sc3c2c(=O)[nH]1
- IC50 (MDA-MB-231): 4.69 µM
- IC50 (MCF-10A): > 100 µM
- OD (Tubulin (Bos taurus) [1]): 0.26
- IC50 (MCF7): 42 µM
- inhibition [2]: inactive
- inhibition [3]: inactive
- inhibition (Tubulin (Bos taurus) [4]): Active

SMILES: Cc1c2ccncc2c(C)c2c1[nH]c1ccccc12 [ELLIPTECINE]
- IC50 (MDA-MB-231): 1.85 µM
- IC50 (MCF-10A): 1.2 µM
- inhibition [5]: Active

SMILES: O=c1[nH]c(NC2CCCC2)nc2ccc3c4ccccc4sc3c12
- IC50 (MDA-MB-231): 5.59 µM
- IC50 (MCF-10A): > 100 µM
- IC50 (MCF7): 45.6 µM

SMILES: CC(=O)O[C@H]1C(=O)[C@@]2(C)[C@H]([C@H](OC(=O)c3ccccc3)[C@]3(O)C[C@H](OC(=O)[C@H](O)[C@@H](NC(=O)c4ccccc4)c4ccccc4)C(C)=C1C3(C)C)[C@]1(OC(C)=O)CO[C@@H]1C[C@@H]2O
- OD (Tubulin (Bos taurus) [1]): 0.52

SMILES: CC[C@]1(O)C[C@@H]2CN(CCc3c([nH]c4ccccc34)[C@@](C(=O)OC)(c3cc4c(cc3OC)N(C)[C@H]3[C@@](O)(C(=O)OC)[C@H](OC(C)=O)[C@]5(CC)C=CCN6CC[C@]43[C@@H]65)C2)C1 [VINBLASTINE]
- IC50 (MCF-10A): 25.9 µM
- OD (Tubulin (Bos taurus) [1]): 0.2
- IC50 (MCF7): 15 µM

SMILES: CCCCNc1nc2ccc3c4ccccc4sc3c2c(=O)[nH]1
- IC50 (MDA-MB-231): 38.9 µM
- IC50 (MCF-10A): > 100 µM
- IC50 (MCF7): 74.5 µM

SMILES: CCCCCN(CCCCC)c1nc2ccc3c4ccccc4sc3c2c(=O)[nH]1
- IC50 (MDA-MB-231): 42.4 µM
- IC50 (MCF-10A): > 100 µM
- IC50 (MCF7): 75.2 µM

SMILES: O=c1[nH]c(N2CCOCC2)nc2ccc3c4ccccc4sc3c12
- IC50 (MDA-MB-231): 9.43 µM
- IC50 (MCF-10A): > 100 µM
- IC50 (MCF7): 21.2 µM

SMILES: CCCNc1nc2ccc3c4ccccc4sc3c2c(=O)[nH]1
- IC50 (MDA-MB-231): 3.88 µM
- IC50 (MCF-10A): > 100 µM
- OD (Tubulin (Bos taurus) [1]): 0.24
- IC50 (MCF7): 40.7 µM
- inhibition (Tubulin (Bos taurus) [6]): Active
- inhibition [5]: Active
- inhibition [2]: inactive
- inhibition [3]: inactive
